A word on the GI50: it is the concentration at which growth is held to half of that of the control. A low value points to more potent growth inhibition. As usually defined, the inhibition is the relative decrease from the control value, in per cent. A low value points to a weak effect. For orientation: IC50 means the concentration that gives 50% inhibition. Low values mean higher potency, high ones lower potency.

Results on 27 molecules are retold here after ChEMBL document CHEMBL3808340, “Development of Novel 1,2,3,4-Tetrahydroquinoline Scaffolds as Potent NF-κB Inhibitors and Cytotoxic Agents” (ACS Med Chem Lett, 2016).

SMILES strings stand for the structures.

Assay [1] concerns NCI-H23. Put plainly: Cytotoxicity against human NCI-H23 cells after 72 hrs by sulforhodamine B assay. The class given is functional. To be noted: NCI-H23, 72 h. In a few lines:
(§1)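 Sulforhodamine B staining following the NCI (USA) protocol was used to estimate cell number indirectly in six human cancer lines. GI50 is the concentration giving a 50% decrease in net cell growth, reported as the mean of three experiments.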
On the technique in general: In SRB staining, fixed cells bind dye roughly in proportion to their protein.

Assay [2] relates to RAW264.7. Put plainly: Inhibition of LPS-induced NFkappaB (unknown origin) transcriptional activity expressed in mouse RAW264.7 cells at 100 uM incubated for 16 hrs by SEAP based reporter gene assay relative to control. Type of assay: cell-based.
Assay [3] deals with ACHN. Put plainly: Cytotoxicity against human ACHN cells after 72 hrs by sulforhodamine B assay. Type of assay: functional. In a few lines:
as §1

Assay [4] is described as follows: Cytotoxicity against human PC3 cells after 72 hrs by sulforhodamine B assay. Type of assay: functional. The note with it: PC-3, 72 h. A digest of the protocol:
as §1

The subject of assay [5] is MDA-MB-231. Put plainly: Cytotoxicity against human MDA-MB-231 cells after 72 hrs by sulforhodamine B assay. The class given is functional. The note with it: MDA-MB-231, 72 h. In a few lines: as §1
Assay [6] can be described thus: Cytotoxicity against human NUGC3 cells after 72 hrs by sulforhodamine B assay. Type of assay: functional. To be noted: NUGC-3, 72 h. In a few lines:
as §1

The nature of assay [7]: Cytotoxicity against human HCT15 cells after 72 hrs by sulforhodamine B assay. To be noted: HCT-15, 72 h. The class given is functional. A digest of the protocol: as §1
Assay [8] in a line: Inhibition of LPS-induced NFkappaB (unknown origin) transcriptional activity expressed in mouse RAW264.7 cells incubated for 16 hrs by SEAP based reporter gene assay. Type of assay: cell-based. The note with it: RAW264.7, 16 h. (Reporter assays use an easily measured gene product as a stand-in for the process of interest.)

Turning to `O=C(Nc1ccc(C(F)(F)F)cc1)C1CCc2ccccc2N1` (stereo not given), the GI50 in assay [1] came to 25.8 µM; in assay [3], 25 µM; in assay [4], 20.3 µM; in assay [5] it was 24.2 µM; in assay [6], 18.6 µM; in assay [7] it was 17.6 µM. For the same molecule, the inhibition in assay [2] was determined as 79%. This molecule came in with an IC50 in assay [8] of 68 µM.
Turning to `O=C(Nc1cc(C(F)(F)F)cc(C(F)(F)F)c1)C1CCc2ccccc2N1C(=O)c1ccccc1` (stereo not given), the GI50 in assay [1] is 2.13 µM; in assay [3], 2.92 µM; in assay [4], 3.5 µM; in assay [5] it was 2.43 µM; in assay [6] it was 1.68 µM; in assay [7] it was 3.54 µM. For the same molecule, in assay [2], the inhibition is 66%. The same molecule had an IC50 in assay [8] of 29 µM.
Turning to `CC(=O)N1c2ccccc2CCC1C(=O)Nc1ccccc1C(F)(F)F` (stereo not given), the GI50 in assay [1], in assay [3], in assay [4], in assay [5], in assay [6] and in assay [7] was above 80 µM throughout. The molecule further gave an inhibition in assay [2] of 32%.
For the molecule `O=C(Nc1ccccc1O)C1CCc2ccccc2N1C(=O)c1cccc(Cl)c1` (stereo not given), the GI50 in assay [1] is 11.6 µM; in assay [3] it was 17.2 µM; in assay [4], 23.3 µM; in assay [5], 10.6 µM; in assay [6], 11 µM; in assay [7], 23.1 µM. This molecule yielded an inhibition in assay [2] of 58%. Further, in assay [8], the IC50 was 78 µM.
As to `COc1ccc(NC(=O)C2CCc3ccccc3N2)cc1` (stereo not given), the GI50 is 55.7 µM in assay [1]; 38 µM in assay [3]; 56.9 µM in assay [4]; 51.4 µM in assay [5]; 51.9 µM in assay [6]; 50.2 µM in assay [7]. The molecule further showed an inhibition in assay [2] above 100%. The same molecule yielded a half-inhibitory concentration (IC50) in assay [8] of 34 µM.
With `O=C(Nc1ccc(O)cc1)C1CCc2ccccc2N1` (stereo not given), the GI50 in assay [1], in assay [3], in assay [4], in assay [5], in assay [6] and in assay [7] was above 100 µM throughout. In addition, the inhibition in assay [2] came to 64%. The same molecule gave an IC50 in assay [8] of 65 µM.
For the molecule `O=C(Nc1ccc(C(F)(F)F)cc1)c1ccc2ccccc2n1`, the GI50 in assay [1] was above 90 µM.
In assay [8], `S=C(S)N1CCCC1` [PYRROLIDINE DITHIOCARBAMATE] displayed an IC50 of 37.2 µM. This counts as double-digit micromolar.
On to `O=C(Nc1ccccc1C(F)(F)F)c1ccc2ccccc2n1`, for which the GI50 in assay [1] is above 90 µM.
`O=C(Nc1cc(C(F)(F)F)cc(C(F)(F)F)c1)C1CCc2ccccc2N1C(=O)c1cccc(Cl)c1` (stereo not given): the GI50 in assay [1] was 0.42 µM; in assay [3], 0.813 µM; in assay [4] it was 1.05 µM; in assay [5], 1.19 µM; in assay [6], 0.56 µM; in assay [7], 0.625 µM. The molecule further gave an inhibition in assay [2] of 68%. This molecule also yielded an IC50 in assay [8] of 27 µM.
Take `O=C(Nc1cc(C(F)(F)F)cc(C(F)(F)F)c1)C1CCc2ccccc2N1` (stereo not given): the GI50 is 8.41 µM in assay [1]; 8.19 µM in assay [3]; 8.12 µM in assay [4]; 8.27 µM in assay [5]; 8.76 µM in assay [6]; 8.7 µM in assay [7]. In assay [2], this molecule came in with an inhibition above 100%. For the same molecule, in assay [8], the IC50 turned out to be 26 µM.
In the case of `CC(=O)N1c2ccccc2CCC1C(=O)Nc1ccccc1O` (stereo not given), the GI50 was determined as 65.7 µM in assay [1]; 50.7 µM in assay [3]; 70.7 µM in assay [4]; 89.6 µM in assay [5]; 49.7 µM in assay [6]; 54.5 µM in assay [7]. Also, the inhibition in assay [2] was 19%.
For `CCC(=O)N1c2ccccc2CCC1C(=O)Nc1ccccc1C(F)(F)F` (stereo not given), the GI50 in assay [1], in assay [3], in assay [4], in assay [5], in assay [6] and in assay [7] was above 80 µM throughout. This molecule gave an inhibition in assay [2] of 43%.
`CCC(=O)N1c2ccccc2CCC1C(=O)Nc1cc(C(F)(F)F)cc(C(F)(F)F)c1` (stereo not given): the GI50 came out at 7.82 µM in assay [1]; 7.72 µM in assay [3]; 8.54 µM in assay [4]; 7.28 µM in assay [5]; 7.22 µM in assay [6]; 7.62 µM in assay [7]. The molecule also came in with an inhibition in assay [2] of 91%. In assay [8], this molecule yielded an IC50 of 20 µM.
Take `CCCC(=O)N1c2ccccc2CCC1C(=O)Nc1ccccc1C(F)(F)F` (stereo not given): the GI50 in assay [1], in assay [3], in assay [4], in assay [5], in assay [6] and in assay [7] was above 70 µM in each case. The molecule also registered an inhibition in assay [2] of 51%. Moreover, the IC50 in assay [8] worked out at 95 µM.
As to `CCCC(=O)N1c2ccccc2CCC1C(=O)Nc1ccccc1O` (stereo not given), the GI50 in assay [1] was found to be 43.1 µM; in assay [3], 50.6 µM; in assay [4], 72.5 µM; in assay [5], 38 µM; in assay [6], 35.4 µM; in assay [7] it was 58.3 µM. The inhibition in assay [2] was 41%.
`O=C(Nc1cc(C(F)(F)F)cc(C(F)(F)F)c1)C1CCc2ccccc2N1C(=O)c1ccccc1Cl` (stereo not given): the GI50 in assay [1] was 2.08 µM; in assay [3], 4.7 µM; in assay [4] it was 8.04 µM; in assay [5], 5.25 µM; in assay [6], 1.93 µM; in assay [7] it was 4.05 µM. Further, the inhibition in assay [2] was determined as 90%. This molecule also had an IC50 in assay [8] of 23 µM.
With `COc1ccc(NC(=O)c2ccc3ccccc3n2)cc1`, halving of growth in assay [1] (GI50) required 7.65 µM. This counts as single-digit micromolar.
For `O=C(Nc1ccc(O)cc1)c1ccc2ccccc2n1`, halving of growth in assay [1] (GI50) required 102 µM. This GI50 is about 13-fold higher than that of the molecule before.
In turn, `COc1cc2c(cc1O)CCC(C(=O)Nc1ccccc1)O2` (stereo not given) showed an inhibition in assay [2] of 72%. The molecule further gave an IC50 in assay [8] of 53 µM.
Take `CCC(=O)N1c2ccccc2CCC1C(=O)Nc1ccccc1O` (stereo not given): the GI50 in assay [1], in assay [3], in assay [4], in assay [5], in assay [6] and in assay [7] was above 90 µM in each case. Moreover, the inhibition in assay [2] worked out at 31%.
For `CCCCCCCCC(=O)N1c2ccccc2CCC1C(=O)Nc1ccccc1O` (stereo not given), the GI50 was 55.8 µM in assay [1]; 65 µM in assay [3]; 45.2 µM in assay [4]; 54.3 µM in assay [5]; 31.1 µM in assay [6]; 38.4 µM in assay [7]. Moreover, in assay [2], the inhibition came to 22%.
Regarding `COc1cccc2c1C(=O)c1c(O)c3c(c(O)c1C2=O)C[C@@](O)(C(=O)CO)C[C@@H]3O[C@H]1C[C@H](N)[C@H](O)[C@H](C)O1` [DOXORUBICIN], the GI50 was determined as 0.0726 µM in assay [1]; 0.0995 µM in assay [3]; 0.0923 µM in assay [4]; 0.112 µM in assay [5]; 0.125 µM in assay [6]; 0.0854 µM in assay [7].
As for `O=C(Nc1cc(C(F)(F)F)cc(C(F)(F)F)c1)c1ccc2ccccc2n1`, it took 1.44 µM to inhibit growth in assay [1] by half (GI50).
The same measure, in the same setting: under `O=C(Nc1ccccc1)c1ccc2ccccc2n1` stands 108 µM.
In the case of `O=C(Nc1ccccc1C(F)(F)F)C1CCc2ccccc2N1C(=O)c1ccccc1` (stereo not given), the GI50 is 6.34 µM in assay [1]; 8.09 µM in assay [3]; 5.56 µM in assay [4]; 5.29 µM in assay [5]; 8.12 µM in assay [6]; 6.5 µM in assay [7]. This molecule also had an inhibition in assay [2] of 44%.
In turn, `O=C(Nc1ccccc1O)c1ccc2ccccc2n1` returned a GI50 in assay [1] of 87.5 µM.
